# Rows were chosen to be rich in hits. Some 2.2% of all compounds tested hit in one or more screens of this group.
# ERAP1 inh = human ERAP1 aminopeptidase inhibitors, primary screen, biochemical, single point, plate reader; Endoplasmic reticulum aminopeptidase 1 (Homo sapiens), Q9NZ08; recombinant ERAP1, Leu-AMC fluorescence, 60 min; inhibition, % at 10.7 µM; 0.15% of 340,000 active;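 active = mean replicate inhibition of at least 30%, or all replicates individually reaching that 30% level; inactive = mean below 30% and not every replicate reaching it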;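 also: 0% = neutral control wells and 100% = L-leucinethiol positive control wells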
# SIRT5 inh = SIRT5 desuccinylase inhibitors, primary screen, biochemical, fluorescence imaging, single point, set 5; NAD-dependent protein deacylase sirtuin-5, mitochondrial (Homo sapiens), Q9NXA8; Purified SirT5, succinyl-peptide AMC, trypsin-coupled fluorescence; inhibition, % at 15 µM; 1.1% of 330,000 active; in the data active = inhibition above about 15%
# PGC1a acetyl inh = inhibitors of PGC1a acetylation signal, primary screen, cell-based, U2OS, AlphaScreen, inhibitor mode; AlphaScreen anti-acetyl-lysine; with virally co-expressed GCN5 acetyltransferase; inhibition, % at 15.6 µM; 0.17% of 350,000 active; AID 651687, 2012;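 active = every replicate shows inhibition of at least 40%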;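 also: 0% = neutral control wells and 100% = positive control wells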
# FN deposition inh = inhibitors of fibronectin matrix deposition, primary screen, AH1F cells, Alexa488-fibronectin fluorescence, plate reader; AH1F fibroblasts, overnight; inhibition, % at 12.6 µM; 0.086% of 350,000 active;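 active = mean inhibition across replicates of 30% or more, regardless of how many single replicates reach that level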;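 also: positive control wells lacked labelled fibronectin entirely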
#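 Material: AH1F fibroblast monolayer depositing Alexa488-labelled fibronectin into matrix / Amount: 10000 AH1F cells per well / Signal: fluorescence 485/525 nm / Medium: DMEM, 2% serum / Compound: single dose, pinned / Incubation: 1 h cell adhesion before compound, then overnight fibronectin incubation / Reagent: Alexa488-FN, 24 nM final / Read-out: inhibition of fibronectin deposition signal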
# FGF22 binding = binders of human FGF22 protein, primary screen, FGF22 synaptogenesis inhibitor project, biophysical, thermal shift, single point; Fibroblast growth factor 22 (Homo sapiens), Q9HCT0; recombinant FGF22 thermal shift, SYPRO orange fluorescence; percent of sucrose octasulfate shift, DMSO zero; activity (Tm shift, normalised), % at 9.99 µM; 1.5% of 340,000 active; AID 651658, 2012;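 active = mean Tm shift, scaled 0 neutral to 100 positive control, at about 1.3% or above, every replicate too, limit read from the data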
# * marks the source's active call; other numbers are inactive results; x = no result shown.
SMILES,ERAP1 inh,SIRT5 inh,PGC1a acetyl inh,FN deposition inh,FGF22 binding
C[C@H](CO)N1C[C@H](C)[C@H](CN(C)Cc2ccc(C(F)(F)F)cc2)OCCCC[C@H](C)Oc2ccc(NS(=O)(=O)c3cccs3)cc2C1=O,1.3,12.8,8.8,x,-0.5
CNC(=O)C[C@@H]1C(=O)N(CCc2ccccc2)CC1(C)C,-0.6,x,2.4,-1.4,43.3*
CCCc1ccc(C(O)c2ncc(-c3cccc(F)c3)[nH]2)cc1 (stereo not given),-0.4,-0.3,42.6*,-17.3,0.1
Cc1cc(C)c2nc(N3CCC(C(=O)NCC4CCCO4)CC3)sc2c1 (stereo not given),2.4,27.5*,-11.4,0.1,-0.4
CS/C(=N\S(=O)(=O)c1cccs1)Nc1ccc(F)c(Cl)c1,1.4,-3.9,-2.8,x,1.3*
O=C(c1ccccc1F)N1CC2(C1)[C@@H](c1ccccc1)[C@@H](CO)N2CC1CCCC1,0.3,1.9,x,x,x
O=c1c2ccccc2ncn1Cc1cccc2ccccc12,-2.2,-1.8,x,7.2,43.2*
Nc1cccc(S(=O)(=O)c2ccc(N)c(N)c2)c1,5.0,-0.2,1.5,x,43.4*
Cc1cc(C)n(C(=O)CNC(=O)c2cccc(Cl)c2)n1,1.4,1.3,1.6,-4.5,-0.3
CN(C)S(=O)(=O)Oc1ccsc1C(=O)Nc1ccc(Br)cc1,-3.1,-2.9,x,1.8,56.8*
Cn1ccsc1=NC(=O)c1ccc([N+](=O)[O-])o1,-3.0,-2.9,x,-0.3,-0.1
CC(C)NC(=O)N[C@@H]1CC[C@H](CCNS(=O)(=O)c2ccc(Cl)cc2)O[C@@H]1CO,-2.6,0.2,13.1,x,0.1
O=C(O)/C=C/C(=O)Nc1ccc(C2(c3ccc(NC(=O)/C=C/C(=O)O)cc3)c3ccccc3-c3ccccc32)cc1,0.3,15.7*,-4.6,8.7,x
COc1ccc2nc3ccccc3[n+]([O-])c2c1,-21.0,x,x,-9.3,-0.2
Cc1ccc(S(=O)(=O)N2[C@@H](c3ccccc3F)C(C(=O)O)=CC[C@H]2c2ccc(C(C)C)cc2)cc1,1.1,x,x,-1.0,x
CCCN(C)C[C@H]1Oc2cc(C#Cc3cccc(OC)c3)ccc2S(=O)(=O)N([C@@H](C)CO)C[C@H]1C,1.2,2.7,-32.9,10.7,0.2
C/C=C/c1ccc(C2[C@@H]3CN(C(=O)Nc4ccccc4F)C[C@H]2N3)cc1 (stereo not given in full),x,x,6.7,-6.1,-0.3
CCC(=O)N(C)C[C@@H]1Oc2ncc(-c3ccccc3OC)cc2C(=O)N([C@H](C)CO)C[C@H]1C,-2.1,-5.4,-1.0,-14.6,-0.1
C[C@@H]1CN([C@@H](C)CO)S(=O)(=O)c2ccc(C#Cc3ccccc3F)cc2O[C@@H]1CN(C)C(=O)c1ccc2c(c1)OCO2,-0.7,25.8*,3.4,x,0.1
C[C@@H]1CN([C@@H](C)CO)C(=O)Cc2cc(NC(=O)Cc3cn(C)c4ccccc34)ccc2O[C@H]1CN(C)S(=O)(=O)c1cccs1,-0.4,10.4,-0.3,2.4,0.1
Cc1no[n+]([O-])c1COc1cccc(/C=N/Nc2nncn2N)c1,-3.7,1.0,50.2*,3.4,-0.1
CC1=NN(c2ccc(C(=O)O)c(N)c2)C(=O)C1,3.7,22.5*,3.0,-13.5,0.1
CO[C@H]1CN(C)C(=O)c2cc(NC(=O)C3CC3)ccc2OC[C@@H](C)N(C(=O)c2ccccc2)C[C@@H]1C,0.1,9.7,10.5,2.9,0.0
CN(C)CCCN(C(=O)c1cc2cc([N+](=O)[O-])ccc2s1)c1nc2cc3c(cc2s1)OCCO3,1.7,0.3,53.6*,7.9,-0.6
C[C@H](CO)N1C[C@H](C)[C@H](CN(C)CC2CCCCC2)Oc2ccc(NC(=O)Cn3cnnn3)cc2C1=O,2.4,-2.5,-2.5,x,0.1
CC(=O)N1[C@@H](CO)[C@@H](c2ccccc2)[C@@H]1CN(C(=O)c1cccc(F)c1)C(C)C,1.9,3.2,-1.7,-15.9,-0.7
COc1ccc(S(=O)(=O)NNC(=O)C23CC4CC(CC(C4)C2)C3)cc1,3.8,3.0,x,-0.6,-0.2
COC(=O)CCN(Cc1ccccc1)S(=O)(=O)c1ccccc1Br,1.4,-11.9,-1.8,-14.5,0.1
CCCCNC(=O)Nc1nc2ccccc2s1,-0.1,4.0,-7.8,1.4,-0.2

# Screening results from PubChem BioAssay.
